Laboratory results as given in ChEMBL document CHEMBL1123247, “Nucleoside conjugates. 7. Synthesis and antitumor activity of 1-beta-D-arabinofuranosylcytosine conjugates of ether lipids” (J Med Chem, 1986).

What was measured:
L1210 [1] = assay: Antitumor activity was determined against the ip implanted L1210 leukemia in mice by percent increase in life span at 200 mg/kg (treatment of 1qd schedule) dosage; format: functional, Mus musculus; conditions: route intraperitoneal
Procedure, shortened: (§1)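 DBA/2J mice in groups of 6 (wt 23-28 g) were inoculated ip with 1×10^6 L1210 cells on day 0. Dosing was ip from 24 h, in 0.9% NaCl with 0.5% Tween-80 (conjugates sonicated), across a range of doses. Mice were observed daily until death or 45 days. Median T/C was computed from survivors per NCI protocols, and ILS = (T/C − 1)×100.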

L1210 [2] = assay: Antitumor activity was determined against the ip implanted L1210 leukemia in mice by median survival time at 200 mg/kg (treatment of 1qd schedule) dosage; 17.5/7.0; conditions: route intraperitoneal
L1210 [3] = assay: Antitumor activity was determined against the ip implanted L1210 leukemia in mice by change in […] at 200 mg/kg (treatment of 1qd schedule) dosage; format: functional, Mus musculus; conditions: route intraperitoneal
Procedure, shortened: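 DBA/2J mice, 6 per group (wt 23-28 g), inoculated ip with 1×10^6 L1210 cells on day 0. Treatment was given ip in 0.9% NaCl with 0.5% Tween-80, starting 24 h later. Weight change was taken on day 8. Mice were observed daily until death or 45 days. Median survival T/C and %ILS = (T/C − 1) × 100 came from survivors per NCI protocols, and 45-day survivors were counted.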

P388 [4] = assay: Antitumor activity was determined against the ip implanted P388 leukemia in mice by percent increase in life span at 100 mg/kg (treatment of 1qd schedule) dosage; conditions: route intraperitoneal
L1210 [5] = assay: Antitumor activity was determined against the ip implanted L1210 leukemia in mice by 45-day survivors in mice at 200 mg/kg (treatment of 1qd schedule) dosage; format: functional, Mus musculus; conditions: route intraperitoneal; procedure, shortened: as §1
L1210 [6] = assay: Antitumor activity was determined against the ip implanted L1210 leukemia in mice by range in survival days at 200 mg/kg (treatment of 1qd schedule) dosage; Range is 12->45; format: functional, Mus musculus; conditions: route intraperitoneal
Procedure, shortened: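 DBA/2J mice, 23-28 g, in groups of 6, were inoculated ip with 1×10^6 L1210 cells on day 0. Dosing was ip starting 24 h later on the stated daily schedules. Conjugates were given as sonicated solutions and reference prodrugs as suspensions in 0.9% NaCl with 0.5% Tween-80. Mice were observed daily until death or 45 days. Median survival T/C was calculated from survivors per NCI protocols.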

P388 [7] = assay: Antitumor activity against ip implanted P388 leukemia in mice expressed as active dose range (1 qd treatment schedule) required to produce increase in life span by >25% was determined; Range is 50-100; format: functional, Mus musculus
Procedure, shortened: (§2)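 P388 leukemia: 1 × 10^6 cells were given ip on day 0 to DBA/2J mice, groups of 6 (23-33 g). Treatment was ip from 24 h after inoculation, vehicle 0.9% NaCl with 0.5% Tween-80. Mice were observed daily until death or 45 days. Median survival T/C was calculated from survivors per NCI protocols, and ILS = (T/C − 1) × 100. Active range means doses giving ILS ≥25%; optimal dose means greatest ILS.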

P388 [8] = assay: Antitumor activity against the ip implanted P388 leukemia in mice expressed as optimal dose (1 qd treatment schedule) required to produce greatest increase in life span was determined; format: functional, Mus musculus; procedure, shortened: as §2
L1210 [9] = assay: Antitumor activity against the ic implanted L1210 lymphoid leukemia in mice expressed as optimal dose (1 qd treatment schedule) required to produce greatest increase in life span was determined; format: functional, Mus musculus
Procedure, shortened: (§3)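 DBA/2J mice, groups of 6 (26-32 g), got 1 × 10^5 L1210 cells ic on day 0. Dosing was ip starting 24 h later, as a sonicated solution or suspension in 0.9% NaCl with 0.5% Tween-80, over a wide dose range. Mice were followed daily until death. Median survival T/C was taken from survivors per NCI protocols, and ILS = (T/C − 1) × 100. Active range means doses giving ILS ≥25%; optimal dose means greatest ILS.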

P388 leukemia (mouse) = assay: Antitumor activity was determined against the ip implanted P388 leukemia in mice by 45-day survivors in mice at 100 mg/kg (treatment of 1qd schedule) dosage; conditions: route intraperitoneal
L1210 [10] = assay: Antitumor activity against ip implanted L1210 leukemia in mice expressed as active dose range (1 qd treatment schedule) required to produce increase in life span by >25% was determined; Range is 100-250; format: functional, Mus musculus
Procedure, shortened: (§4)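 DBA/2J mice, groups of 6 (23-28 g), were inoculated ip with 1 × 10^6 L1210 cells on day 0. Dosing was ip from 24 h, in 0.9% NaCl with 0.5% Tween-80 (sonicated solution or suspension). Mice were observed daily until death or day 45. Median survival T/C followed NCI protocols, and ILS = (T/C − 1) × 100. Active range means doses giving ILS ≥25%; optimal dose means greatest ILS.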

L1210 [11] = assay: Antitumor activity was determined against the ic implanted L1210 lymphoid leukemia in mice by change in […] at 100 mg/kg (1 qd treatment schedule) dosage; format: functional, Mus musculus
Procedure, shortened: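 DBA/2J mice, 6 per group (wt 26-32 g), inoculated ic with 1×10^5 L1210 cells on day 0. Dosing ip began 24 h after inoculation, with a sonicated solution or suspension in 0.9% NaCl containing 0.5% Tween-80, given over a range of doses. Animals were followed daily until death. Body weight change, median survival T/C, and %ILS = (T/C − 1) × 100 were computed from survivors per NCI protocols.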

L1210 [12] = assay: Antitumor activity was determined against the ic implanted L1210 lymphoid leukemia in mice by percent increase in life span at 100 mg/kg (1 qd treatment schedule) dosage; format: functional, Mus musculus; procedure, shortened: as §3
L1210 [13] = assay: Antitumor activity was determined against the ic implanted L1210 lymphoid leukemia in mice by […] at 100 mg/kg (1 qd treatment schedule) dosage; 17.5-7.0; format: functional, Mus musculus; procedure, shortened: as §3
P388 [14] = assay: Antitumor activity was determined against the ip implanted L1210 leukemia in mice by change in […] at 100 mg/kg (treatment of 1qd schedule) dosage; format: functional, Mus musculus; conditions: route intraperitoneal, in the assay text read “P388 leukemia” for “L1210 leukemia”
P388 [15] = assay: Antitumor activity was determined against the ip implanted P388 leukemia in mice by range in survival days at 100 mg/kg (treatment of 1qd schedule) dosage; Range is 28->45; conditions: route intraperitoneal
L1210 [16] = assay: Antitumor activity against the ip implanted L1210 leukemia in mice expressed as optimal dose (1 qd treatment schedule) required to produce greatest increase in life span was determined; format: functional, Mus musculus; procedure, shortened: as §4
L1210 [17] = assay: Antitumor activity was determined against the ic implanted L1210 lymphoid leukemia in mice by range in survival days at 100 mg/kg (1 qd treatment schedule) dosage; Range is 14-18; format: functional, Mus musculus
P388 [18] = assay: Antitumor activity was determined against the ip implanted P388 leukemia in mice by percent median survival rate (treated/control) at 100 mg/kg (treatment of 1qd schedule) dosage; >45.0/12.0; conditions: route intraperitoneal

CCCCCCCCCCCCCCCC(=O)OC[C@H]1O[C@@H](n2ccc(N)nc2=O)[C@@H](O)[C@@H]1O showed an ILS (L1210 [1]) of 150, a median survival time (L1210 [2]) of 17.5 days and a Weight change (L1210 [3]) of 2 g mouse-1. For the same compound, the ILS (P388 [4]) was greater than 275, the Survivors (L1210 [5]) was 1 and the Range (L1210 [6]) was 12. For the same compound, the Active dose range (P388 [7]) was 50 mg/kg/day, the Optimal dose (P388 [8]) was 100 mg and the Optimal dose (L1210 [9]) was 100 mg. The Survivors (P388 leukemia (mouse)) was 4, the Active dose range (L1210 [10]) was 100 mg/kg/day and the Weight change (L1210 [11]) was -2.03 g mouse-1. It also gave an ILS (L1210 [12]) of 150, a median survival time (L1210 [13]) of 17.5 days and a Weight change (P388 [14]) of 0.3 g mouse-1. For the same compound, the Range (P388 [15]) was 28, the Optimal dose (L1210 [16]) was 200 mg/kg/day and the Range (L1210 [17]) was 14. For the same compound, the median survival time (P388 [18]) was greater than 45 days.
